PLK1 PBD inh = Plk1 polo box domain binding inhibitors, primary screen, biochemical, fluorescence polarization; Serine/threonine-protein kinase PLK1 (Homo sapiens), P53350; Plk1 PBD phosphopeptide binding; inhibition, %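 (tested at about 20 µM)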; AID 693, 2007; actives 0.13% (n = 97,000); in the data active = inhibition above about 34%, passing the limit was not always enough
Target sequence (P53350 whole entry, looked up, the tested form may be a part): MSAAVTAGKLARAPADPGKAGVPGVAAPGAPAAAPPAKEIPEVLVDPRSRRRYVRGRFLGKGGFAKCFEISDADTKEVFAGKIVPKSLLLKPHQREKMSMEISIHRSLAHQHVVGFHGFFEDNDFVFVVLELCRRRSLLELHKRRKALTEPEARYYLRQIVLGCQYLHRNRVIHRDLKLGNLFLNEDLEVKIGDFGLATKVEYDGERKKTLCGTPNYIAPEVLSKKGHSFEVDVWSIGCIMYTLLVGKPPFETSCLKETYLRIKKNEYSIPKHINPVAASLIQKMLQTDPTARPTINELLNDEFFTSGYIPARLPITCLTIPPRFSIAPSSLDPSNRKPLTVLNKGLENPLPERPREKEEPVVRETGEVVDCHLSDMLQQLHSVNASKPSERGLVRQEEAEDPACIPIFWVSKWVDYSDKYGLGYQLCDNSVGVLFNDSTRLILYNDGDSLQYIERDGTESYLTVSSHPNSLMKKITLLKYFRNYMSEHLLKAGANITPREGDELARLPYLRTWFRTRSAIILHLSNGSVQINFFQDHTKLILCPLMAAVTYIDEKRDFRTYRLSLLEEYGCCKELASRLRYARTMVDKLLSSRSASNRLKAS
PLK1 kinase inh = human PLK1 kinase inhibitors, primary screen, biochemical, TR-FRET; Serine/threonine-protein kinase PLK1 (Homo sapiens), P53350; recombinant PLK1 kinase, TR-FRET peptide phosphorylation; inhibition, % at 10 µM; actives 0.53% (n = 97,000); AID 619, 2007;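 active = inhibition of 50% or more in the single-concentration screen; inactive = inhibition below 50%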
FAK inh = FAK kinase inhibitors, primary screen, biochemical; AID 727, 2007; biochemical FAK kinase activity assay; inhibition, %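 (tested at 7 µM)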; actives 0.84% (n = 97,000); Focal adhesion kinase 1 (Homo sapiens), Q05397; in the data active = inhibition above about 19%
Cav32 inh = Cav3.2 calcium influx blockers – cell-based, Fluo-4 calcium fluorescence, FDSS, MLSMR library, primary screen | Voltage-dependent T-type calcium channel subunit alpha-1H (Homo sapiens), O95180 | Cav3.2-expressing cells; stronger effect = lower value | B-score at 10 µM | actives 4% (n = 100,000) | AID 449739, 2010;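 active = single-dose well whose peak fluorescence ratio is a statistical outlier from its plate by either plate-standardised score or position-corrected B-score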
HIV Rev-RRE inh = HIV-1 Rev-RRE binding inhibitors, primary screen, biochemical, FRET, protein-RNA interaction; Rev peptide-RRE RNA binding; inhibition, % at 8 µM; actives 0.79% (n = 97,000); AID 704, 2007;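 active = inhibition above the screen-wide mean plus 3 SD, cut at about 35% in these data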
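System: Cy5-labelled duplex RRE RNA binding fluorescein-labelled HIV Rev peptide; Signal: fluorescein-to-Cy5 FRET, 480 nm excitation; Also added: labelled Rev peptide; Compound: one concentration, 8 µM nominal; Buffer or medium: HEPES pH 7.5 salt buffer with EDTA; Read-out: % inhibition of FRET ratio versus controls; Schedule: 5 min preincubation and 15 min binding, 25 °C.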
PTK2B oligo ant = antagonists of Pyk2 self-association, primary screen, Q293 cells, FERM NanoBiT luminescence, HTS. stronger effect = lower value. z-score (the deposit names both 25 µM and 10 µM). actives 0.83% (n = 99,000);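 active = Z-score of -3 or lower, scaled per plate to the spread of control and sample wells; inactive = z-score above -3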;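 note: negative z-score means lost luminescence so less FERM oligomerization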
Of the large screens only hits and unclear results are named; the others gave an inactive call; [ ] = another dose, or the depositor's remark. A selection: hits, their analogues and other compounds. The true share with any hit is near 5.8%.

CC1Cc2ccccc2N1C(=O)Cn1c(=O)oc2cc(S(=O)(=O)NC3CCCC3)ccc21 (stereo unspecified)	Cav32 inh -8.9 (no result: PTK2B oligo ant)
O=C(Nc1nc(-c2ccccc2)cs1)C1COc2ccccc2O1 (stereo unspecified)	none
O=c1ccc(NS(=O)(=O)c2ccc(Cl)cc2)cn1Cc1ccc(Cl)c(Cl)c1	Cav32 inh -4.43
CC(C)(C)CC(C)(C)NC(=S)Nc1ccc2nc(-c3ccccn3)c(-c3ccccn3)nc2c1	HIV Rev-RRE inh 76
COc1cccc(-c2cc(C(F)(F)F)nc(N3CCOCC3)n2)c1	none
C=CCn1cc(C(=O)NCc2ccco2)c(=O)c2cc(S(=O)(=O)N3CCCCCC3)ccc21	Cav32 inh -4.9
O=C(CSc1cn(Cc2ccccc2)c2ccccc12)N1CCOCC1	none (no result: PTK2B oligo ant)
Cc1ccc(OCC(=O)N2N=C(C(F)(F)F)CC2(O)C(C)(C)C)cc1C (stereo unspecified)	Cav32 inh -7.34
CCCN1C(=O)/C(=C/c2ccc(N3CCCC3)c(C)c2)NC1=S	Cav32 inh -7.1, HIV Rev-RRE inh 139[fluorescence artefact?]
CCn1c2ccccc2c2cc(/C=N/NC(=O)c3ccccc3C)ccc21	none (no result: PLK1 PBD inh, PLK1 kinase inh, FAK inh, Cav32 inh, HIV Rev-RRE inh)
N#CCSc1nccc(-c2cc(Cl)sc2Cl)n1	none
COCCn1nnnc1C(c1ccc2ncccc2c1)N1CCN(c2ccccc2F)CC1 (stereo unspecified)	none
O=C(CSCc1nc2ccccc2[nH]1)N1CCN(c2cccc(Cl)c2)CC1	Cav32 inh -3.5
O=C(c1oc(=O)c2ccccc2c1-c1ccccc1)N1CCN(C2CCCCC2)CC1	none (no result: PTK2B oligo ant)
CC(=O)Nc1c(O)n(C)c2ccccc12	none (no result: PLK1 PBD inh, PLK1 kinase inh, FAK inh, HIV Rev-RRE inh)
C=CCn1c(COc2ccc(Cl)cc2)nnc1SCc1ccc(C#N)cc1	Cav32 inh -7.7
CCOC(=O)C1CCCN(C(=O)CC(c2ccccc2)c2ccccc2)C1 (stereo unspecified)	none
O=c1c2ccccc2nc(SCc2cc(F)cc3c2OCOC3)n1Cc1ccco1	Cav32 inh -6
Cc1cc(Nc2ccccc2F)n2ncnc2n1	none (no result: PLK1 PBD inh, PLK1 kinase inh, FAK inh, HIV Rev-RRE inh, PTK2B oligo ant)
CCOc1ccc(-c2csc(/C(C#N)=C\c3ccc(O)c([N+](=O)[O-])c3)n2)cc1	none (no result: PLK1 PBD inh, PLK1 kinase inh, FAK inh, Cav32 inh, HIV Rev-RRE inh)
Cc1ccc(NC(=O)Cc2nc(CSc3nnc(-c4ccc5c(c4)OCO5)o3)cs2)cc1	Cav32 inh -5.36
O=C(COC(=O)CCc1ccc(S(=O)(=O)N2CCCCC2)cc1)Nc1ccc2c(c1)OCO2	Cav32 inh -5.5 (no result: PLK1 PBD inh, PLK1 kinase inh, FAK inh, HIV Rev-RRE inh)
CCOCCCNC(=O)CS(=O)(=O)Cc1nc(-c2cccc(OC)c2)oc1C	none
CCc1cc2ccc(C)cc2nc1SCC(=O)N1CCN(C(=O)c2ccco2)CC1	Cav32 inh -5.1
CCCOC(=O)Nc1nc2ccccc2o1	HIV Rev-RRE inh 38.2
Cn1nc(C(F)(F)F)c(/C=N/OC(=O)c2ccccc2)c1SCc1ccc(Cl)cc1	none
Cc1ccc(S(=O)(=O)Nc2ccccc2-c2ccccc2)cc1	Cav32 inh -5.8
COC(=O)Nc1ccc(S(=O)(=O)N2CCCc3ccccc32)cc1	Cav32 inh -6.1
CCn1nc(C)c(/C=N/NC(=O)c2ccc3c(c2)c(C)c(C)n3Cc2ccccc2)c1C	Cav32 inh -6.2
Cn1c(SCc2cc(=O)n3cc(Br)ccc3n2)nnc1C1COc2ccccc2O1 (stereo unspecified)	none
N#CC1(C#N)C2=C(CCCC2)NC(c2ccccc2)C1(C#N)C#N (stereo unspecified)	HIV Rev-RRE inh 47 (no result: PTK2B oligo ant)
O=C(CN1C2CCCC1CC(NC(=O)c1ccco1)C2)Nc1ccccc1 (stereo unspecified)	none
COc1cc(C(=O)NC2CC3CCCC(C2)N3CC(=O)Nc2ccccc2)cc(OC)c1OC (stereo unspecified)	Cav32 inh 4.41
Cc1ccccc1[C@@H]1C(C#N)=C(N)S[C@H]1C(=O)c1ccccc1	none
